Experiments:
Translocator protein [1] = target: T1, Translocator protein (Homo sapiens, UniProt P30536); assay: Displacement of [3H]PK11195 from human wild type TSPO expressed in HEK293T cell membranes after 90 mins by scintillation counting method
Homo sapiens = organism: Homo sapiens; assay: Selectivity ratio of Ki for human TSPO A147T mutant to Ki for human wild type TSPO
HEK-293T [2] = assay: Antiproliferative activity against HEK293T cells expressing human wild type TSPO after 48 hrs by BrdU incorporation assay; type: functional, cell-based
Outline: (§1)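 293T cells stably expressing human TSPO WT or A147T (lentiviral, puromycin-selected) seeded at 8.75 × 10³ cells/well on poly-L-lysine-coated plates, treated next day with vehicle or compound (1–100 μM) for 48 h. BrdU added for 4 h at 37 °C, incorporation detected by ELISA, absorbance read at 450 nm.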

HEK-293T [3] = assay: Cytotoxicity against HEK293T cells expressing human wild type TSPO assessed as decrease in cell viability after 48 hrs by CellTiter blue assay; type: functional, cell-based
Outline: (§2)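 Stable TSPO WT or A147T 293T cells at 8.75 × 10³ cells/well on poly-L-lysine-coated plates, exposed next day to vehicle or compound (1–100 μM) for 48 h. CellTiter Blue (resazurin to resorufin) added for 4 h at 37 °C, fluorescence read at Ex560/Em590 nm.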

Translocator protein [4] = target: T1, Translocator protein; assay: Ratio of Ki for displacement of [3H]PK11195 from human brain TSPO isolated from low affinity binder patient to Ki for [3H]PK11195 from human brain TSPO isolated from high affinity binder patient
HEK-293T [5] = assay: Cytotoxicity against HEK293T cells expressing human TSPO A147T mutant assessed as decrease in cell viability after 48 hrs by CellTiter blue assay; type: functional, cell-based; outline: as §2
HEK-293T [6] = assay: Antiproliferative activity against HEK293T cells expressing human TSPO A147T mutant after 48 hrs by BrdU incorporation assay; type: functional, cell-based; outline: as §1
[7] = Selectivity ratio of IC50 for HEK293T cells expressing human TSPO A147T mutant assessed as decrease in cell viability to IC50 for HEK293T cells expressing human wild type TSPO assessed as decrease in cell viability; type: functional
[8] = Selectivity ratio of IC50 for HEK293T cells expressing human TSPO A147T mutant assessed as decrease in cell proliferation to IC50 for HEK293T cells expressing human wild type TSPO assessed as decrease in cell proliferation; type: functional

T1 sequence (P30536 whole entry): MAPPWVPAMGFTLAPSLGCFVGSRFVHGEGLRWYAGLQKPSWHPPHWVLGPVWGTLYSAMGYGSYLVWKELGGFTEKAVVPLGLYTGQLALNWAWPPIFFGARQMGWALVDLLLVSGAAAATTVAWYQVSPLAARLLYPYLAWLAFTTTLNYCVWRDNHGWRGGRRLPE

Structure (SMILES) | Ki (Translocator protein [1]) | Ratio Ki (Homo sapiens) | IC50 (HEK-293T [2]) | IC50 (HEK-293T [3]) | Ratio Ki (Translocator protein [4]) | IC50 (HEK-293T [5]) | IC50 (HEK-293T [6]) | Ratio IC50 [7] | Ratio IC50 [8]
CCN(Cc1ccccc1)C(=O)Cn1c(=O)n(C)c2cnc(-c3ccccc3)nc21 | 0.0064 µM | 4.9 | > 100 µM | 29.5 µM | 12.6 | 26.2 µM | > 100 µM | 0.9 | –
CCN(CC)C(=O)Cn1c2ccccc2c2cc(Br)ccc21 | 0.0315 µM | 5.1 | – | – | – | – | – | – | –
CCN(Cc1ccccc1)C(=O)Cn1c2ccccc2c2cc(Br)ccc21 | 0.0543 µM | – | – | – | – | – | – | – | –
CCN(CC)C(=O)Cn1c2ccccc2c2cc(-c3ccc(OC)cc3)ccc21 | 0.0289 µM | 3.2 | – | – | – | – | – | – | –
CCN(CC)C(=O)Cn1c2ccccc2c2cc(-c3ccccc3)ccc21 | 0.0316 µM | 5.1 | 50.5 µM | 23.7 µM | – | 22.9 µM | 47.1 µM | 1 | 0.9
CCN(CC)C(=O)Cn1c2ccccc2c2ccccc21 | 0.0301 µM | 5.9 | – | – | – | – | – | – | –
CCC(C)N(C)C(=O)c1cc2ccccc2c(-c2ccccc2Cl)n1 (centres undefined) [PK-11195] | – | – | > 100 µM | 67.4 µM | – | 69.2 µM | > 100 µM | – | –
CCN(Cc1ccccc1)C(=O)Cn1c2ccccc2c2ccccc21 | 0.0916 µM | 5 | > 100 µM | > 100 µM | – | > 100 µM | > 100 µM | – | –
CCN(CC)C(=O)Cc1c(-c2ccc(OC)cc2)nn2c(C)cc(C)nc12 | – | – | > 100 µM | > 100 µM | – | > 100 µM | > 100 µM | – | –
CCN(CC)C(=O)Cn1c2ccccc2c2cc(-c3ccccc3OC)ccc21 | 0.0254 µM | 5.4 | – | – | – | – | – | – | –

Reference: ChEMBL document CHEMBL4138055, “Determination and reduction of translocator protein (TSPO) ligand rs6971 discrimination” (Medchemcomm, 2017)
